Assay results taken from ChEMBL document CHEMBL1125037, “Synthesis and antihypertensive activity of 4-(1,2-dihydro-2-oxo-1-pyridyl)-2H-1-benzopyrans and related compounds, new potassium channel activators” (1990).

How the values were obtained:
Format in all cases: functional
[1] = Ratio of ED30(20h) to ED30(2h) was determined
Rattus norvegicus [2] = experiment: Antihypertensive effect after 1 mg/kg (po) administration in conscious spontaneously hypertensive rat (over a time period of 0-210 minutes).
Summary of the method: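 Male Okamoto-strain SHR (280-330 g, blood pressure >180 mmHg), conscious and unrestrained, given 1 mg/kg orally as a screening dose. Mean arterial pressure was recorded directly and continuously via an aortic catheter from 1 h before to 3.5 h after dosing. The effect is the mean of the maximum individual changes over 3.5 h; N ≥ 3.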

Rattus norvegicus [3] = experiment: Dose required to reduce mean blood pressure was determined after 20h following(po) administration in conscious spontaneously hypertensive rat
Rattus norvegicus [4] = experiment: Dose required to reduce mean blood pressure was determined after 2 hr following(po) administration in conscious spontaneously hypertensive rat
Rattus norvegicus [5] = experiment: Dose required to reduce blood pressure by 30 mmHg after (po) administration in conscious spontaneously hypertensive rat
Summary of the method: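 Conscious male Okamoto-strain SHR (280-330 g, >180 mmHg) were given two to four oral doses beyond the 1 mg/kg screen. Mean arterial pressure was recorded directly via an aortic catheter in unrestrained rats. The ED30, the dose in µg/kg lowering pressure by 30 mmHg, came from linear regression of effect vs log dose.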

Rattus norvegicus [6] = experiment: Dose required to reduce mean blood pressure after 20 hr following (po) administration conscious spontaneously hypertensive rat
Rattus norvegicus [7] = experiment: Dose required to reduce mean blood pressure after 2 hr following (po) administration conscious spontaneously hypertensive rat

Compound	Ratio [1]	Max fall in blood pressure (Rattus norvegicus [2])	ED30 (Rattus norvegicus [3])	ED30 (Rattus norvegicus [4])	ED30 (Rattus norvegicus [5])	ED30 (Rattus norvegicus [6])	ED30 (Rattus norvegicus [7])
CC1(C)Oc2ccc([N+](=O)[O-])cc2[C@@H](n2ccccc2=O)[C@@H]1O	25.2	113 mmHg	0.884 mg/kg	0.035 mg/kg	0.024 mg/kg		
CC1(C)Oc2ccc(C#N)cc2[C@H](N2CCCC2=O)[C@H]1O [(-)-CROMAKALIM]	4.6	78 mmHg			0.11 mg/kg	0.603 mg/kg	0.131 mg/kg
CC1(C)C=C(n2cc(N)ccc2=O)c2cc(C#N)ccc2O1	4.7	94 mmHg			0.206 mg/kg	1.61 mg/kg	0.341 mg/kg
CC(=O)O[C@H]1[C@H](n2ccccc2=O)c2cc(C#N)ccc2OC1(C)C	3.6	89 mmHg			0.106 mg/kg	0.405 mg/kg	0.112 mg/kg
CC1(C)Oc2ccc(C#N)cc2C(N2N=CCCC2=O)[C@@H]1O (some centres undefined)	2.6	63 mmHg			0.211 mg/kg	0.148 mg/kg	0.056 mg/kg
COc1ccn(C2=CC(C)(C)Oc3ccc(C#N)cc32)c(=O)c1		113 mmHg			0.066 mg/kg		
CC1(C)Oc2ccc(C#N)cc2C(n2ncccc2=O)[C@@H]1O (some centres undefined)	1.8	77 mmHg			0.036 mg/kg	0.082 mg/kg	0.045 mg/kg
COC(=O)c1ccc2c(c1)C(n1ccccc1=O)=CC(C)(C)O2	3.6	98 mmHg			0.202 mg/kg	2.06 mg/kg	0.573 mg/kg
COc1ccn([C@@H]2c3cc(C#N)ccc3OC(C)(C)[C@H]2O)c(=O)c1		73 mmHg			0.197 mg/kg		
CC1(C)CC(n2ccccc2=O)c2cc(C#N)ccc2O1 (centres undefined)		92 mmHg			0.15 mg/kg		
CC1(C)Oc2ccc([N+](=O)[O-])cc2[C@]2(n3ccccc3=O)O[C@H]12		118 mmHg			0.06 mg/kg		
CC1(C)Oc2ccc(C#N)cc2[C@@H](n2ccccc2=O)[C@@H]1OC=O	6.2	101 mmHg			0.03 mg/kg	0.416 mg/kg	0.067 mg/kg
CC(=O)c1ccc2c(c1)C(n1ccccc1=O)=CC(C)(C)O2	7.4	130 mmHg			0.025 mg/kg	0.546 mg/kg	0.074 mg/kg
COC(=N)c1ccc2c(c1)C(N1CCCC1=O)[C@H](O)C(C)(C)O2 (some centres undefined)		76 mmHg			0.083 mg/kg		
CC1(C)Oc2ccc(C#N)cc2[C@]2(n3ccccc3=O)O[C@H]12		69 mmHg			0.202 mg/kg		
CC1(C)Oc2ccc(C#N)cc2[C@@H](n2ccccc2=O)[C@@H]1O [EMAKALIM]	3.1	108 mmHg	0.138 mg/kg	0.045 mg/kg	0.05 mg/kg		
CC1(C)C=C(n2ccccc2=O)c2cc(Br)ccc2O1	18.4	131 mmHg			0.11 mg/kg	1.27 mg/kg	0.069 mg/kg
CC1(C)Oc2ccc([N+](=O)[O-])cc2[C@@H](n2ccccc2=O)[C@@H]1OC=O		129 mmHg			0.074 mg/kg		
CC1(C)Oc2ccc(C#N)cc2C(n2ccncc2=O)[C@@H]1O (some centres undefined)	4.4	75 mmHg			0.01 mg/kg	1.29 mg/kg	0.291 mg/kg
CC1(C)C=C(n2ccccc2=O)c2cc([N+](=O)[O-])ccc2O1	146	140 mmHg			0.00083 mg/kg	0.102 mg/kg	0.0007 mg/kg
CC1(C)C=C(n2ccncc2=O)c2cc(C#N)ccc2O1	9.4	105 mmHg			0.022 mg/kg	0.357 mg/kg	0.038 mg/kg
CCOc1ccn(C2=CC(C)(C)Oc3ccc(C#N)cc32)c(=O)c1	> 7.3	136 mmHg			0.017 mg/kg	> 1 mg/kg	0.137 mg/kg
CC1(C)C=C(n2ccccc2=O)c2cc(C#N)ccc2O1 [BIMAKALIM]	5.2	142 mmHg			0.01 mg/kg	0.186 mg/kg	0.036 mg/kg
